According to ChEMBL document CHEMBL1147479, “Synthesis and biological evaluation of benzimidazole-4,7-diones that inhibit vascular smooth muscle cell proliferation” (Bioorg Med Chem Lett, 2004):

Species on record: Rattus norvegicus
Assay: Inhibitory activity against the PDGF-induced proliferation of rat aortic smooth muscle cell (RAoSMC)
Format: functional, organism-based
In short: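 Smooth muscle cells isolated from rat thoracic aorta, kept in DMEM with 10% FBS. Seeded in triplicate at 1×10³ cells/well and grown 24 h, then starved in 0.2% FBS for 72 h. Treated for 48 h in DMEM with PDGF (5 ng/mL) and 5% FBS. Proliferation read by WST-1 uptake (colorimetric); IC50 derived by comparison with mycophenolic acid standard.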

SMILES	IC50
O=C1C(Cl)=C(Nc2ccccc2)C(=O)c2[nH]cnc21	5.5 µM
O=C1C(Cl)=C(Nc2cccc(Br)c2)C(=O)c2[nH]cnc21	1.6 µM
O=C1C(Br)=C(Nc2ccc(F)cc2)C(=O)c2[nH]cnc21	1 µM
O=C1C(Br)=C(Nc2cccc(I)c2)C(=O)c2[nH]cnc21	2.5 µM
Cc1nc2c([nH]1)C(=O)/C(=N/c1ccc(F)c(F)c1F)C(Cl)=C2O	1.1 µM
COc1ccc(OC)c2[nH]cnc12	> 100 µM
Cc1nc2c([nH]1)C(=O)/C(=N/c1ccccc1)C(Cl)=C2O	0.8 µM
Cc1ccc(NC2=C(Br)C(=O)c3nc[nH]c3C2=O)cc1	1 µM
Cc1nc2c([nH]1)C(=O)/C(=N/c1cccc(Br)c1)C(Cl)=C2O	1 µM
Cc1nc2c([nH]1)C(=O)/C(=N/c1ccc(F)cc1)C(Cl)=C2O	3 µM
O=C1C(Cl)=C(Nc2ccccc2)C(=O)c2[nH]c(C(F)(F)F)nc21	50 µM
Cc1nc2c([nH]1)C(=O)/C(=N/c1cccc(Cl)c1)C(Cl)=C2O	0.9 µM
O=C1C(Cl)=C(Nc2cccc(Cl)c2)C(=O)c2[nH]cnc21	1.4 µM
O=C1C(Cl)=C(Nc2cccc(I)c2)C(=O)c2[nH]cnc21	1.3 µM
O=C1C(Br)=C(Nc2ccc(Cl)cc2)C(=O)c2[nH]cnc21	4 µM
O=C1C(Br)=C(Nc2ccccc2)C(=O)c2[nH]cnc21	1.1 µM
O=C1C(Cl)=C(Nc2ccc(I)cc2)C(=O)c2[nH]c(C(F)(F)F)nc21	25 µM
O=C1C(Cl)=C(Nc2ccc(Cl)cc2)C(=O)c2[nH]c(C(F)(F)F)nc21	15 µM

SMILES	IC50
Cc1ccc(NC2=C(Cl)C(=O)c3nc(C(F)(F)F)[nH]c3C2=O)cc1	40 µM
COc1ccc(OC)c2[nH]c(C)nc12	> 100 µM
O=C1C(Cl)=C(Nc2ccc(I)cc2)C(=O)c2[nH]cnc21	1.3 µM
O=C1C(Cl)=C(Nc2ccc(F)cc2)C(=O)c2[nH]c(C(F)(F)F)nc21	12 µM
Cc1nc2c([nH]1)C(=O)/C(=N/c1ccc(I)cc1)C(Cl)=C2O	1 µM
O=C1C(Cl)=C(Nc2ccc(F)cc2)C(=O)c2[nH]cnc21	1.2 µM
Cc1nc2c([nH]1)C(=O)/C(=N/c1ccc(F)cc1F)C(Cl)=C2O	1.2 µM
Cc1ccc(NC2=C(Cl)C(=O)c3nc[nH]c3C2=O)cc1	1.4 µM
O=C1C(Cl)=C(Nc2ccc(C(F)(F)F)cc2)C(=O)c2[nH]cnc21	2.5 µM
O=C1C(Cl)=C(Nc2ccc(C(F)(F)F)cc2)C(=O)c2[nH]c(C(F)(F)F)nc21	20 µM
Cc1ccc(NC2=C(Cl)C(=O)c3nc(C)[nH]c3C2=O)cc1	0.8 µM
Cc1nc2c([nH]1)C(=O)/C(=N/c1ccc(Cl)cc1)C(Cl)=C2O	2.8 µM
O=C1C(Cl)=C(Nc2ccc(F)c(F)c2)C(=O)c2[nH]cnc21	1.1 µM
Cc1nc2c([nH]1)C(=O)/C(=N/c1ccc(Cl)cc1Cl)C(Cl)=C2O	0.8 µM
O=C1C(Br)=C(Nc2ccc(C(F)(F)F)cc2)C(=O)c2[nH]cnc21	3.1 µM
Cc1nc2c([nH]1)C(=O)/C(=N/c1cccc(Cl)c1Cl)C(Cl)=C2O	0.6 µM
Cc1nc2c([nH]1)C(=O)/C(=N/c1ccc(C(F)(F)F)cc1)C(Cl)=C2O	0.6 µM
COc1c(C)c2c(c(O)c1C/C=C(\C)CCC(=O)O)C(=O)OC2 [MYCOPHENOLIC ACID]	1 µM
